The record followed here is ChEMBL document CHEMBL1125359, “omega-[(4,6-Diphenyl-2-pyridyl)oxy]alkanoic acid derivatives: a new family of potent and orally active LTB4 antagonists” (J Med Chem, 1992).

In test [1] the target is T1, Leukotriene B4 receptor 1 (Homo sapiens, UniProt Q15722). The test is described as follows: Inhibition of [3H]-LTB4 binding to Leukotriene B4 receptor in the human polymorphonuclear leukocytes. A digest of the protocol: (§1)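 PMNs from normal donors' peripheral blood, isolated by dextran T500 sedimentation, Ficoll-Hypaque centrifugation and hypotonic lysis. Cells incubated with 0.5 nM [3H]LTB4 (173 Ci/mmol) for 15 min at 0 °C across a range of compound concentrations. Percent inhibition of specific binding measured; IC50 derived graphically, mean of three replicates, mostly on one cell preparation.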

The target of test [2] is T1, Leukotriene B4 receptor 1. Nature of the test: Inhibition of LTB4-induced elastase release in human polymorphonuclear leukocytes. Format: functional, cell-based.
Test [3] addresses T1, Leukotriene B4 receptor 1. The test is described as follows: Inhibition of [3H]LTB4 binding to Leukotriene B4 receptor of human polymorphonuclear leukocytes. A digest of the protocol: as §1
In test [4] the target is Leukotriene B4 receptor 1 (Cavia porcellus). Nature of the test: Inhibition of [3H]LTB4 binding to Leukotriene B4 receptor in the guinea pig spleen membranes.

T1 sequence (Q15722 whole entry): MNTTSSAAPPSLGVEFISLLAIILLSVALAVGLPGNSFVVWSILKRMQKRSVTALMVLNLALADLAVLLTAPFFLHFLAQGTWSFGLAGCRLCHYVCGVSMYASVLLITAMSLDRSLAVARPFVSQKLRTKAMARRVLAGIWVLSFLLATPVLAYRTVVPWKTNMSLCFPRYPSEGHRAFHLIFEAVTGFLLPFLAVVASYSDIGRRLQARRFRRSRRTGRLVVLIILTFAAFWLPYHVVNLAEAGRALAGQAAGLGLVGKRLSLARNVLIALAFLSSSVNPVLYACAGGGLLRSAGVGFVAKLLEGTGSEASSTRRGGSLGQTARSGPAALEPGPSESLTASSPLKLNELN

For the molecule `O=C(O)CCCCCCOc1cc(-c2ccccc2)cc(-c2ccccc2)n1`, the IC50 (commonly the concentration needed to halve the response being measured) in test [1] is 15 nM; in test [2], 2500 nM.

With `CC(C)(CCCCCCOc1cc(-c2ccccc2)cc(-c2ccccc2)n1)C(=O)O`, the IC50 turned out to be 60 nM in test [1] and 100 nM in test [2].

Turning to `NC(=O)CCCCCOc1cc(-c2ccccc2)cc(-c2ccccc2)n1`, the IC50 in test [1] came out at 150 nM.

Consider `CC(CCCCOc1cc(-c2ccc3c(c2)OCO3)cc(-c2ccccc2Cl)n1)C(=O)O` (centres undefined), for which the IC50 in test [1] and in test [2] was 12 nM in each case.

With `CC(C)(CCCCOc1cc(-c2ccc(N)cc2)cc(-c2ccccc2)n1)C(=O)O`, the IC50 amounted to 9.5 nM in test [1] and 15 nM in test [2].

For `O=C(O)CCCCOc1cc(-c2ccccc2)cc(-c2ccccc2)n1`, the IC50 is 300 nM in test [1] and 20000 nM in test [2].

Turning to `CC(CCCCOc1cc(-c2ccc3c(c2)OCO3)cc(-c2ccccc2)n1)C(=O)O` (centres undefined), the IC50 is 6.6 nM in test [1] and 120 nM in test [2].

As to `O=C(O)CCCCCOc1cc(-c2ccccc2)cc(-c2ccccc2)n1`, the figures for the IC50 in test [1] and in test [2] were 30 nM and 2000 nM, respectively.

Take `CC(CCCCOc1cc(-c2ccccc2)cc(-c2ccccc2)n1)C(=O)O` (centres undefined): the IC50 in test [1] came out at 30 nM; in test [2], 22 nM.

In turn, `O=C(O)CCCCCOc1cc(-c2ccc([N+](=O)[O-])cc2)cc(-c2ccccc2)n1` gave an IC50 in test [1] of 600 nM.

For `O=C(O)CCCCCOc1cc(-c2ccc3c(c2)OCO3)cc(-c2ccccc2)n1`, the figures for the IC50 in test [1] and in test [2] were 6 nM and 2000 nM, respectively.

Take `O=C(O)CCCCCOc1cc(-c2ccccc2)cc(-c2ccc(F)cc2)n1`: the IC50 in test [1] is 30 nM; in test [2], above 10000 nM.

As for `COC(=O)CCCCCOc1cc(-c2ccccc2)cc(-c2ccccc2)n1`, the IC50 was 100 nM in test [1] and 1000 nM in test [2].

In turn, `O=C(O)CCCCCOc1cc(-c2ccc(NC(=O)C(F)(F)F)cc2)cc(-c2ccccc2)n1` had a 50% inhibitory concentration (IC50) in test [2] above 10000 nM.

`CC(C)(CCCCOc1cc(-c2ccccc2)cc(-c2ccccc2)n1)c1nnn[nH]1`: the IC50 was determined as 20 nM in test [1] and 8 nM in test [2].

`CC(CCCCOc1cc(-c2ccccc2)cc(-c2ccccc2Cl)n1)C(=O)O` (centres undefined): the IC50 in test [2] worked out at 40 nM; in test [3] it was 6 nM.

Consider `O=C(O)CCCCCOc1cc(-c2ccccc2Cl)cc(-c2ccccc2)n1`, for which the IC50 in test [2] is above 10000 nM.

For `CC(CCCCOc1cc(-c2ccccc2)cc(-c2ccccc2F)n1)C(=O)O` (centres undefined), the IC50 in test [1] was 18 nM; in test [2], 70 nM.

As to `COc1ccc(/C=C/CCCCOc2ccc(C(=O)c3cccc(C(=O)O)c3)cc2CCC(=O)O)cc1`, the results for the IC50 in test [4] and in test [2] were 2 nM and 1000 nM, respectively.
